The text below walks through data of ChEMBL document CHEMBL1143908, “Functionalized chalcones as selective inhibitors of P-glycoprotein and breast cancer resistance protein” (Bioorg Med Chem, 2008).

Usually IC50 stands for the midpoint of a concentration-inhibition curve. As usually defined, the inhibition is the relative decrease from the control value, in per cent.

Data set [1] concerns the target T1, ATP-dependent translocase ABCB1 (Homo sapiens, UniProt P08183). As to the kind of experiment: Inhibition of human multidrug resistant gene Pgp expressed in MDCK2 cells assessed as calcein-AM accumulation at 10 uM after 40 mins. The note with it: mdck-ii. The data set is classed as cell-based. Set-up: scale not given: the % may be the effect or the level left.

In data set [2] the target is T2, Broad substrate specificity ATP-binding cassette transporter ABCG2 (Homo sapiens, UniProt Q9UNQ0).
T2 sequence (Q9UNQ0 whole entry): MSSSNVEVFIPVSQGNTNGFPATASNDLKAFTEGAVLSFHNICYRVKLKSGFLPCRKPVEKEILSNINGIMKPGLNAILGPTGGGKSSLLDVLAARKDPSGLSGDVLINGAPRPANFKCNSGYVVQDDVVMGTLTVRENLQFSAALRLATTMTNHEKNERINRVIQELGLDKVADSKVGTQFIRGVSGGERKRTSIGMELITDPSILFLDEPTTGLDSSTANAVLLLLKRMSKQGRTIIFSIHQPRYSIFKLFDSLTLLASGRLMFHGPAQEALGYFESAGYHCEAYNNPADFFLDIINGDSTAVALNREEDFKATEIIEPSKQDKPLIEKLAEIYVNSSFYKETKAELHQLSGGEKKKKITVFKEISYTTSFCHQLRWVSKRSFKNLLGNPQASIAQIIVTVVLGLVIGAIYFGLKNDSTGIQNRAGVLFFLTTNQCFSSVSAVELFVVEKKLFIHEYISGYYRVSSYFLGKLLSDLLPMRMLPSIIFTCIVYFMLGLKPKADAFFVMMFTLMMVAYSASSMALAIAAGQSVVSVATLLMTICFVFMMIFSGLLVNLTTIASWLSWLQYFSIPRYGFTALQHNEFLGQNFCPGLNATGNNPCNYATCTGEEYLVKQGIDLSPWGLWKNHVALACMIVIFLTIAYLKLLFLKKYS
Nature of the data set: Inhibition of human BCRP mediated mitoxantrone accumulation in mitoxantrone resistant MCF7 cells at 5 uM by flow cytometry. It is filed as cell-based. Set-up: scale not given: the % may be the effect or the level left. The note with it: mcf7, 5 µM. In outline: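 MCF-7/MX cells (selected in 250 nM mitoxantrone) trypsinized and resuspended at ~10^6 cells/ml in serum-free RPMI. Preincubated 15 min at 37 °C with compound (5 uM final) or vehicle (0.5% DMSO), then mitoxantrone 3 uM final added for 30 min. Stopped with ice-cold PBS and washed. Read by flow cytometry (488 nm excitation, 670 nm bandpass) as % area right of a marker set on MCF-7/WT autofluorescence (<5%). n = 4; FTC 10 uM as positive control.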
In general terms: Flow cytometry measures light scatter and fluorescence of single cells or particles in a stream.

For data set [3], the target named is T1, ATP-dependent translocase ABCB1. As to the kind of experiment: Inhibition of human multidrug resistant gene Pgp expressed in MDCK2 cells assessed as calcein-AM accumulation at 1 uM. It is filed as cell-based. As to conditions: mdck-ii; call rule not given here. The procedure, abridged: (§1)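 MDCKII/WT or human MDR1-transfected MDCKII/MDR1 cells (passages 8-17) seeded at 5.0 x 10^4 cells/well and cultured 24 h. Washed, then preincubated 30 min at 37 °C with compound in DMSO-HBSS (≤1% DMSO). Calcein-AM added to 2 uM final, and fluorescence (ex 485/em 535 nm) read every 10 min over 40 min. Accumulation taken at 40 min relative to untreated MDCKII/MDR1, or scaled to the WT-minus-MDR1 fluorescence difference.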

In data set [4] the test system is MCF7. Nature of the data set: Antiproliferative activity against adriamycin resistant human MCF7 cells after 72 hrs by MTT assay. The data set is classed as functional, cell-based. The note with it: MCF7, 72 h. In outline:
(§2)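 MCF-7/WT and MCF-7/Adr cells (Adr line kept in medium with 10 uM doxorubicin; RPMI 1640, 10% FBS) exposed to compound for 72 h. MTT then added for 3 h, cells washed with PBS, and formazan dissolved in DMSO. Absorbance read at 590 nm, 3 determinations per concentration, IC50 derived from the concentration-response curve.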
A general note: Formazan colour is commonly taken as a measure of viable cells.

Data set [5] addresses T1, ATP-dependent translocase ABCB1. Nature of the data set: Inhibition of human wild type gene Pgp expressed in MDCK2 cells assessed as calcein-AM accumulation at 1 uM. It is filed as cell-based. As to conditions: mdck-ii. In outline: as §1
A further data set addresses P-gp (ABCB1), wild type (Homo sapiens, UniProt P08183). As to the kind of experiment: Inhibition of human wild type Pgp expressed in MDCK2 cells assessed as calcein-AM accumulation at 50 uM after 40 mins. It is filed as cell-based, MDCK-II. As to conditions: MDCK2 cells expressing human wild type Pgp, probe calcein-AM. The procedure, abridged:
as §1

Data set [6] concerns MCF7. Nature of the data set: Antiproliferative activity against wild type human MCF7 cells after 72 hrs by MTT assay. The data set is classed as functional, cell-based. As to conditions: MCF7, 72 h. In outline:
as §2

For data set [7], the target named is T2, Broad substrate specificity ATP-binding cassette transporter ABCG2. As to the kind of experiment: Inhibition of human BCRP mediated mitoxantrone accumulation in mitoxantrone resistant MCF7 cells at 10 uM by flow cytometry. It is filed as cell-based. Set-up: scale not given: the % may be the effect or the level left. As to conditions: mcf7, 10 µM. In outline: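 MCF-7/MX cells are maintained in 250 nM mitoxantrone, then trypsinized, washed in ice-cold PBS and resuspended in serum-free RPMI 1640. They are pre-incubated 15 min at 37 °C with compound or vehicle (0.5% v/v DMSO), then exposed to mitoxantrone (3 uM final) for 30 min. Uptake is stopped with ice-cold PBS and cells are washed. Flow cytometry uses 488 nm excitation and a 670 nm filter. The read-out is % area beyond a marker set on MCF-7/WT autofluorescence (<5%).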

Data set [8] has the same target. As to the kind of experiment: Inhibition of human BCRP mediated mitoxantrone accumulation in wild type MCF7 cells at 5 uM by flow cytometry. It is filed as cell-based. Details: scale not given: the % may be the effect or the level left. The note with it: mcf7, 5 µM.

T1 sequence (P08183 whole entry): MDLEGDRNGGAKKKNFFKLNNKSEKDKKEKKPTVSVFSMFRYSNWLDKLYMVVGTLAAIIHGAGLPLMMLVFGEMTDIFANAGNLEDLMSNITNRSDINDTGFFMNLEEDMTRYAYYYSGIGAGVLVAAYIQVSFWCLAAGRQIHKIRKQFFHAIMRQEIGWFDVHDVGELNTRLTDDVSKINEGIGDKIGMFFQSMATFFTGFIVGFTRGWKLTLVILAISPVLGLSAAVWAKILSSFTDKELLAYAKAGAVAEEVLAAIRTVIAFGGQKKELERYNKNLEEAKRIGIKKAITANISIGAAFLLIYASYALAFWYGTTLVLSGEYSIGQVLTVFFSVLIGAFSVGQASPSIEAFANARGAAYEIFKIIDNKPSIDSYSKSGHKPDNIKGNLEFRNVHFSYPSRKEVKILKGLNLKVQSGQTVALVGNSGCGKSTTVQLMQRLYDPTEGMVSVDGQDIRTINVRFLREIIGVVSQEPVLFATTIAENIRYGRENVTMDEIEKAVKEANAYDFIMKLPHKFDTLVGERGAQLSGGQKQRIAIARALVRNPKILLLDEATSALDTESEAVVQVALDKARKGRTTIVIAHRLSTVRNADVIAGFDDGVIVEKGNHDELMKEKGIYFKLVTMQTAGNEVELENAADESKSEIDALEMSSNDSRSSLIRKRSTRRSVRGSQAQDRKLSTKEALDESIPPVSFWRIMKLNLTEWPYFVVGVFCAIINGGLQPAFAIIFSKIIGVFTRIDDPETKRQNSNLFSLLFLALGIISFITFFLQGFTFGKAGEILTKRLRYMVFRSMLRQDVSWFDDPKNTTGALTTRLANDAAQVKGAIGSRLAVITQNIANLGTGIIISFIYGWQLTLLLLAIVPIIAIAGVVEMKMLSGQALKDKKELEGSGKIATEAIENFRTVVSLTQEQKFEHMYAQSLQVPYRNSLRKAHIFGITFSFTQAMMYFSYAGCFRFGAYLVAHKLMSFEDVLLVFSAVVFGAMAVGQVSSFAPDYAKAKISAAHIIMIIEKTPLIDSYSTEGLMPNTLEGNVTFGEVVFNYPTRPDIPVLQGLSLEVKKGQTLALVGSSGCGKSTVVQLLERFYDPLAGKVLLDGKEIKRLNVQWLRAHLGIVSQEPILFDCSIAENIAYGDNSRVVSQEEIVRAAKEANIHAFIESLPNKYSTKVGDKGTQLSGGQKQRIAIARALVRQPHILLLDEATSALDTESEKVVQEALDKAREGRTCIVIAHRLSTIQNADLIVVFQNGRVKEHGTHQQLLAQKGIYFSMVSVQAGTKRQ
P-gp (ABCB1), wild type, sequence (P08183 whole entry): as above

Turning to `COc1ccc(/C=C/C(=O)c2ccc(OC)c(OC)c2OC)c(OC)c1`, the Activity in data set [1] is listed as 174%.
Regarding `COc1ccc(C(=O)/C=C/c2ccc(Cl)cc2)c(OC)c1`, the Activity in data set [2] is 348.6%; in data set [1], 101%.
Regarding `COc1ccc(/C=C/C(=O)c2ccc(OC)cc2OC)c(OC)c1`, the Activity in data set [1] was 172%.
On to `COc1ccc(C(=O)/C=C/c2ccc(N3CCN(C)CC3)cc2)c(OC)c1`, for which the Activity in data set [1] is 159%.
Take `COc1ccc(/C=C/C(=O)c2ccc(N3CCNCC3)cc2)c(OC)c1`: the Activity in data set [2] is 188.4%; in data set [3], “Active”; in data set [1], 216%; in [5] it was “Active”. This molecule also gave an IC50 with MCF7 [4] of 21.5 µM.
Turning to `COc1cc(OC)c(C2CCN(C)CC2)cc1C(=O)/C=C/c1ccncc1`, in data set [1], the Activity is 117%.
In the case of `O=C(/C=C/c1ccccc1Cl)c1ccc(N2CCNCC2)cc1`, the Activity in data set [1] is 139%.
On the same count and under the same terms, the value for `COc1cc(OC)c(C2CCN(C)CC2)cc1C(=O)/C=C/c1cccnc1` was 170%; that for `O=C(/C=C/c1ccc(Cl)cc1)c1ccc(N2CCCCC2)cc1` was 103%.
On to `COc1cc(OC)c(N2CCN(C)CC2)cc1C(=O)/C=C/c1ccc(N2CCN(C)CC2)cc1`, for which, in data set [1], the Activity is reported as 107%.
Still for that read-out and setting: then `COc1cc(OC)c(C2CCN(C)CC2)cc1C(=O)/C=C/c1ccccn1`, with 164%.
As to `COc1ccc(C2CCN(C)CC2)cc1C(=O)/C=C/c1ccccc1`, in [1], the Activity is 178%.
For the molecule `CCN1CCC(c2cc(C(=O)/C=C/c3ccccc3Cl)c(OC)cc2OC)CC1`, the values for the Activity entry in data set [3], in data set [1] and in data set [5] were “Active”, 280% and “Active”, respectively. The figures for the IC50 in the data set with MCF7 [4] and in the data set on MCF7 [6] were 3.6 µM and 2.6 µM, respectively. The inhibition at 40 min, 50 µM on P-gp (ABCB1), wild type was > 100%.
With `CCN1CCC(c2cc(C(=O)/C=C/c3ccccc3)c(OC)cc2OC)CC1`, the Activity entry is “Active” in [3], 256% in data set [1] and “Active” in data set [5]. Further, the IC50 is 6.1 µM in the data set with MCF7 [4] and 4.8 µM in the data set on MCF7 [6].
Turning to `CCN1CCC(c2cc(C(=O)/C=C/c3ccc(Cl)cc3)c(OC)cc2OC)CC1`, in [1], the Activity is on record as 247%.
As to `CCN1CCC(c2cc(C(=O)/C=C/c3ccc(N4CCN(C)CC4)cc3)c(OC)cc2OC)CC1`, the Activity in [1] was 120%.
With `CCN1CCC(c2cc(C(=O)/C=C/c3ccncc3)c(OC)cc2OC)CC1`, the Activity in data set [1] was 151%.
In the case of `COc1ccc(C(=O)/C=C/c2ccc(C(F)(F)F)cc2)c(OC)c1`, in data set [1], the Activity was 103%.
Still for that read-out and setting: the value for `COc1cc(OC)c(C2CCN(C)CC2)cc1C(=O)/C=C/c1ccc(N2CCN(C)CC2)cc1` was 102%; that for `COc1cc(OC)c(N2CCN(C)CC2)cc1C(=O)/C=C/c1ccccc1` was 176%.
The same measure, in the same setting: the value for `O=C(/C=C/c1ccc(Cl)cc1)c1ccc(N2CCNCC2)cc1` was 135%; that for `COc1cc(OC)c(C2CCN(C)CC2)c(O)c1C(=O)/C=C/c1ccc(N2CCN(C)CC2)cc1` was 118%; that for `COc1ccc(/C=C/C(=O)c2ccc(N3CCCCC3)cc2)c(OC)c1` was 178%.
As to `COc1cc(OC)c(N2CCN(C)CC2)cc1C(=O)/C=C/c1ccccc1Cl`, the Activity in data set [1] is listed as 222%.
Consider `O=C(/C=C/c1ccccc1)c1ccc(N2CCCCC2)cc1`, for which the Activity in [1] was 112%.
Molecule `COc1ccc2c3c([nH]c2c1)[C@H](C=C(C)C)N1C(=O)[C@@H]2CCCN2C(=O)[C@@H]1C3` [FUMITREMORGIN] registered an Activity in data set [7] of 274.5%.
`O=C1c2c(O)ccc(O)c2C(=O)c2c(NCCNCCO)ccc(NCCNCCO)c21` [MITOXANTRONE] gave an Activity in data set [8] of 439.2%.
